Broadly, the MRT is a mean duration of stay, worked out from the concentration-time curve. The term half-life denotes the time needed for the level to fall by half in the phase considered. Read a low half-life as fast loss. For orientation: Cmax means the highest concentration seen after dosing. One may read the AUC as the area under the concentration-time curve, a measure of exposure. Lower therefore signals less exposure. What is called AUC(0-t) is the area under the concentration-time curve up to a stated or last time point. The low end stands for low exposure, the high end for high exposure. For orientation: EC50 means the midpoint of the concentration-response curve. A word on the clearance: it is a measure of how efficiently the substance is removed, as volume per time. As usually defined, the CC50 is the concentration that lowers cell viability or growth by half. As usually defined, the Tmax is the time at which the peak concentration occurs. One may read the inhibition as the change of the read-out against control, counted positive when it falls.

Structures are written as SMILES. Calls of active or inactive are those of the source.

Series [1] in a line: Mean residence time in C57BL/6 mouse at 1 mg/kg, iv measured upto 24 hrs by LC-MS/MS analysis. The format is ADME, organism-based. The note with it: in vivo. In short, it runs like this:
(§1)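 Fasted male C57BL/6 mice (n = 3/group) were given a single IV dose of 1 mg/kg. Vehicle was 5% DMSO, 10% solutol and 85% PBS with 20% Captisol, at 1 mL/kg. Blood was taken at 0.083, 0.25, 0.5, 1, 2, 4, 6, 8 and 24 h and spun at 4°C to plasma. Plasma levels were measured by LC-MS/MS and parameters derived by non-compartmental analysis.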

The nature of series [2]: Oral bioavailability in C57BL/6 mouse at 5 mg/kg measured upto 24 hrs by LC-MS/MS analysis. The settings on record: in vivo.
Series [3] relates to Trypanosoma brucei rhodesiense. The series can be described thus: In vivo antitrypanosomal activity against Trypanosoma brucei rhodesiense infected in female NMRI mouse assessed survival rate at 200 mg/kg, po qd measured upto 60 days. The note with it: time <= 60.0 day.
Series [4] can be described thus: Half life in C57BL/6 mouse at 1 mg/kg, iv measured upto 24 hrs by LC-MS/MS analysis. The format is ADME, organism-based. The settings on record: in vivo. The procedure, abridged: as §1
A short description of series [5]: Initial plasma concentration in C57BL/6 mouse at 1 mg/kg, iv measured upto 24 hrs by LC-MS/MS analysis. It counts as ADME, organism-based. In short, it runs like this: as §1
Series [6] in a line: Cmax in C57BL/6 mouse at 5 mg/kg, po measured upto 24 hrs by LC-MS/MS analysis. The settings on record: in vivo.
Series [7] can be described thus: AUC (0 to infinity) in C57BL/6 mouse at 1 mg/kg, iv measured upto 24 hrs by LC-MS/MS analysis. The format is ADME, organism-based. The note with it: in vivo. In short, it runs like this:
as §1

Series [8] is described as follows: AUC (0 to t) in C57BL/6 mouse at 1 mg/kg, iv measured upto 24 hrs by LC-MS/MS analysis. The format is ADME, organism-based. The note with it: in vivo. The procedure, abridged: as §1
The subject of series [9] is Trypanosoma brucei rhodesiense. The series can be described thus: Antitrypanosomal activity against bloodstream forms of Trypanosoma brucei rhodesiense STIB 900 assessed as growth inhibition incubated for 70 hrs followed by treated with resazurin 2 to 4 hrs by resazurin based fluorescence assay. It counts as functional, organism-based. The procedure, abridged:
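Bloodstream STIB 900 at 2x10^4 parasites/well in HMI-9 with 15% heat-inactivated horse serum. Eleven 3-fold dilutions spanned 100 to 0.002 μM. Plates ran 70 h at 37 °C in 5% CO2, then resazurin for 2–4 h. Fluorescence read at ex/em 536/588 nm; melarsoprol was the control.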
In general terms: Alamar Blue is a resazurin reagent that responds to reducing activity.

The nature of series [10]: Metabolic stability in mouse liver microsomes assessed as half life at 0.1 uM measured for every 15 mins by HPLC-MS/MS analysis. The format is ADME, Microsome. The settings on record: 0.25 h. A general note: Liver microsomes are a subcellular fraction often used to study metabolism.
The nature of series [11]: AUC (0 to infinity) in C57BL/6 mouse at 5 mg/kg, po measured upto 24 hrs by LC-MS/MS analysis. The settings on record: in vivo.
Series [12] in a line: Volume of distribution at steady state in C57BL/6 mouse at 1 mg/kg, iv measured upto 24 hrs by LC-MS/MS analysis. The note with it: in vivo, read-out: Vdss. It counts as ADME, organism-based. In short, it runs like this: as §1
The test system of series [13] is Trypanosoma brucei brucei. The series can be described thus: In vivo antitrypanosomal activity against Trypanosoma brucei brucei AnTat1.1 trypomastigotes expressing Renilla luciferase infected in BALB/c mouse assessed reduction in parasitemia at 100 mg/kg, po treated for 5 days. The settings on record: time 5.0 day.
The nature of series [14]: Clearance in C57BL/6 mouse at 1 mg/kg, iv measured upto 24 hrs by LC-MS/MS analysis. The format is ADME, organism-based. The note with it: in vivo. In short, it runs like this:
as §1

Series [15] in a line: AUC (0 to t) in C57BL/6 mouse at 5 mg/kg, po measured upto 24 hrs by LC-MS/MS analysis. The note with it: in vivo.
Series [16] can be described thus: Half life in C57BL/6 mouse at 5 mg/kg, po measured upto 24 hrs by LC-MS/MS analysis. The note with it: in vivo.
Series [17] has as its system Trypanosoma brucei brucei. Nature of the series: In vivo antitrypanosomal activity against Trypanosoma brucei brucei AnTat1.1 trypomastigotes expressing Renilla luciferase infected in BALB/c mouse assessed suppression of parasite growth at 100 mg/kg, ip treated for 5 days. The settings on record: time 5.0 day.
Series [18] can be described thus: Apparent volume of distribution in C57BL/6 mouse at 1 mg/kg, iv measured upto 24 hrs by LC-MS/MS analysis. It counts as ADME, organism-based. The settings on record: in vivo, read-out: Vz. In short, it runs like this:
as §1

A further series concerns HepG2. The series can be described thus: Cytotoxicity against human HepG2 cells assessed as cell growth measured after 72 hrs mby MTT assay. The format is toxicity, cell-based. The note with it: hepg2, 72 h. In short, it runs like this: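 HepG2 in DMEM:F12 with 10% FBS were seeded at 5 x 10^5 cells/mL and allowed 18-24 h. Compounds in DMSO over 0.01–300 μM for 72 h. MTT was then added for 30 min, formazan dissolved in DMSO and absorbance read at 550 nm. Triplicates; SDS (10%) and podophyllotoxin were the controls. CC50 = half-maximal cellular viability.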
(Formazan colour is commonly taken as a measure of viable cells.)

Series [19] is described as follows: Metabolic stability in mouse liver S9 fraction assessed as half life at 0.1 uM measured for every 15 mins by HPLC-MS/MS analysis. The note with it: s9, 0.25 h. It counts as ADME, subcellular.
Series [20] is described as follows: Mean residence time in C57BL/6 mouse at 5 mg/kg, po measured upto 24 hrs by LC-MS/MS analysis. The note with it: in vivo.
The subject of series [21] is Trypanosoma brucei gambiense. The series can be described thus: Antitrypanosomal activity against bloodstream forms of Trypanosoma brucei gambiense 130R assessed as growth inhibition incubated for 68 hrs followed by treated with resazurin 4 to 6 hrs by resazurin based fluorescence assay. It counts as functional, organism-based. The procedure, abridged:
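Bloodstream 130R at 4x10^4 parasites/well in HMI-9 with 15% heat-inactivated fetal calf and 5% human serum. Eleven 3-fold dilutions spanned 100 to 0.002 μM. Plates ran 68 h at 37 °C in 5% CO2, then resazurin for 4–6 h. Fluorescence read at ex/em 536/588 nm; melarsoprol was the control.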

In series [22] the test system is Trypanosoma brucei brucei. The series can be described thus: Antitrypanosomal activity against bloodstream forms of Trypanosoma brucei brucei strain 427 assessed as growth inhibition measured after 48 hrs by Alamar blue assay. The format is functional, organism-based. The settings on record: Trypanosoma brucei, 427, 48 h. The procedure, abridged:
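Bloodstream T. b. brucei 427 at 5 x 10^3 cells/well in supplemented HMI-9 with 10% FBS. Compounds in DMSO over 0.01–50 μM, triplicates. After 48 h exposure, Alamar blue was added for 4 h at 37°C. Fluorescence read at ex/em 530/590 nm; suramin was the positive control. EC50 = half-maximal trypanosomal viability.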

Series [23] is described as follows: Tmax in C57BL/6 mouse at 5 mg/kg, po measured upto 24 hrs by LC-MS/MS analysis. The note with it: in vivo.
Series [24] concerns Trypanosoma brucei brucei. Nature of the series: In vivo antitrypanosomal activity against Trypanosoma brucei brucei AnTat1.1 trypomastigotes expressing Renilla luciferase infected in BALB/c mouse assessed suppression of parasite growth at 100 mg/kg, po treated for 5 days. The settings on record: time 5.0 day.
In series [25] the test system is Trypanosoma brucei rhodesiense. The series can be described thus: Inhibition of Trypanosoma brucei rhodesiense MVAT4 strain Cathepsin-L expressed in Pichia pastoris at 10 uM relative to control. In short, it runs like this: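 Trypanosomal cathepsin L, expressed in Pichia pastoris and purified, was tested at 10 μM after 1 hour. The read-out was percentage inhibition, with E-64 as positive control.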

The nature of series [26]: Half life in mouse at 25 mg/kg, po. The format is ADME, organism-based. The note with it: in vivo.
Series [27] in a line: Tmax in mouse at 25 mg/kg, po. It counts as ADME, organism-based. The note with it: in vivo.

For `CNC(=O)/C=C/CNC(=O)c1ccc([N+](=O)[O-])s1`, the MRT in [1] came out at 30 min; in series [20], 54 min. Moreover, the F in series [2] amounted to 99.2%. Further, the outcome in [3], in series [13], in [17] and in [24] was Active. Further, the half-life in [4] is 24 min; in series [16] it was 30 min. In addition, the C0 at 24 h in [5] was found to be 636 ng/mL. In series [6], this compound displayed a Cmax of 1650 ng/mL. Also, the area under the curve (AUC) was 343.2 ng·h/mL in series [7] and 1702.8 ng·h/mL in [11]. In addition, the AUC(0-t) at 24 h in series [8] turned out to be 333 ng·h/mL; in series [15] it was 1700 ng·h/mL. In addition, the EC50 in series [9] was 140 nM; in series [21] it was 130 nM; in series [22], 540 nM. Further, the t1/2 in series [10] and in [19] was over 60 min in each case. Moreover, the values for the Vd in [12] and in series [18] were 1.6 L/kg and 1.7 L/kg, respectively. Besides, the clearance in series [14] stood at 48.8 mL/min/kg. Besides, the CC50 in the series with HepG2 is over 75000 nM. Besides, the Tmax in series [23] turned out to be 18 min. The same compound displayed an inhibition in [25] of 43.9%.
On to `CSc1ccc(OCc2ncc([N+](=O)[O-])n2C)cc1` [FEXINIDAZOLE], for which, in series [26], the half-life is 48 min. The Tmax in [27] amounted to 15 min.

(Values after ChEMBL document CHEMBL5532650, “Discovery of an orally active nitrothiophene-based antitrypanosomal agent” (Eur J Med Chem, 2024).)
